Measurements collected from several papers.
Compare with care: the assays were run in different laboratories.
Technique: competition with immobilised ligand
RPS6KA4 C-terminal kinase domain: Ribosomal protein S6 kinase alpha-4, C-terminal kinase domain (RPS6KA4, Homo sapiens, UniProt O75676)
RPS6KA4 N-terminal kinase domain: Ribosomal protein S6 kinase alpha-4, N-terminal kinase domain (RPS6KA4, Homo sapiens, UniProt O75676)

FC(F)(F)Oc1cccc(-c2cnc3ccc(-c4ccncc4)nn23)c1
remaining binding (RPS6KA4 C-terminal kinase domain; binding; 5 µM): 87%

COc1cnc(Nc2cccc(S(N)(=O)=O)c2)nc1N1CCN(c2ccccc2)CC1
remaining binding (RPS6KA4 C-terminal kinase domain; binding; 1 µM): 89%

O=C(Nc1c[nH]nc1C(=O)NC1CCNCC1)c1cc(F)cc(F)c1
remaining binding (RPS6KA4 C-terminal kinase domain; binding; 1 µM): 34%

O=C(NCCCC1CCCCC1)c1ccc(CNC(=O)c2cnn(-c3ccccc3)c2C(F)(F)F)cc1
remaining binding (RPS6KA4 C-terminal kinase domain; cell-free assay; 0.1 µM): 90%

Cc1cnc(Nc2ccc(C(=O)N3CCC(N4CCCC4)CC3)cc2)nc1-c1cc2ccccc2s1
remaining binding (RPS6KA4 N-terminal kinase domain; binding; 1 µM): 100%

COc1ncc2cc3ccccc3nc2c1C#N
remaining binding (RPS6KA4 C-terminal kinase domain; cell-free assay; 5 µM): 58%

CNC(=O)[C@@H]1CC[C@@H](n2c(-c3ccc4cnccc4c3)nc3ccc(C(=O)NCc4cccc(C(N)=O)c4)cc32)C1
remaining binding (RPS6KA4 N-terminal kinase domain; binding; 1 µM): 100%

CS(=O)(=O)NCC[C@H](NC(=O)c1cncc2c1cnn2-c1ccc(F)cc1)c1ccnc(S(C)(=O)=O)c1
remaining binding (RPS6KA4 N-terminal kinase domain; cell-free assay; 1 µM): 85%

CN(c1nccc(-c2cnn3ncccc23)n1)C1CC1
remaining binding (RPS6KA4 C-terminal kinase domain; binding; 1 µM): 100%

O=C(c1ccc(Nc2nccc(-c3cc4ccccc4s3)n2)cc1)N1CCC(N2CCCC2)CC1
remaining binding (RPS6KA4 N-terminal kinase domain; binding; 1 µM): 100%

O=C(O)[C@H]1[C@H](Cn2nnc3ccccc3c2=O)CC[C@@H]1C(=O)c1ccc(OCCC2CCOCC2)cc1
remaining binding (RPS6KA4 N-terminal kinase domain; cell-free assay; 1 µM): 100%

C[C@@H](c1ccc(-n2cnc3c(N)ncnc32)cc1)N1CCc2nn(C)c(Cc3ccccc3)c2C1=O
remaining binding (RPS6KA4 N-terminal kinase domain; binding; 0.1 µM): 84%

C=CC(=O)N1CCC(C(=O)NCC(=O)N2CCN(c3nc(-c4cnc(N)nc4C(F)F)nc(N4CCOCC4)n3)CC2)CC1
remaining binding (RPS6KA4 N-terminal kinase domain; binding; 1 µM): 82%

C[C@H]1CCN(c2nccc(-c3cnn4ncccc34)n2)C1
remaining binding (RPS6KA4 C-terminal kinase domain; binding; 1 µM): 56%

C[C@@]1(Cc2ccc(C#N)cc2)C(=O)N(c2cc(Cl)cc(Cl)c2)c2ncc(C(=O)NC3(c4nc(C5CCC5)no4)CC3)n21
remaining binding (RPS6KA4 C-terminal kinase domain; cell-free assay; 1 µM): 100%

c1cnn2ncc(-c3ccnc(N4CCC45COC5)n3)c2c1
remaining binding (RPS6KA4 C-terminal kinase domain; binding; 1 µM): 55%

CNCc1ccccc1-c1csc([C@@H](C)Nc2nc(C)nc3cc(OC)c(OC)cc23)c1
remaining binding (RPS6KA4 N-terminal kinase domain; cell-free assay; 1 µM): 100%

c1cncc(-c2cccc(Nc3nccc(NC4CCCCC4)n3)c2)c1
remaining binding (RPS6KA4 C-terminal kinase domain; binding; 10 µM): 100%

CN(C(=O)c1ccccc1)c1cc(N(C)c2ccc3c(c2)CCc2ccc(C(=O)NCCN4CCOCC4)cc2C3=O)ccc1F
remaining binding (RPS6KA4 N-terminal kinase domain; cell-free assay; 1 µM): 59%

COc1cnc(Nc2cccc(S(N)(=O)=O)c2)nc1N1CCN(c2ccccc2)C(=O)C1
remaining binding (RPS6KA4 N-terminal kinase domain; binding; 1 µM): 100%

O=C(c1ccc(Nc2ncc(Cl)c(-c3ccc(Cl)s3)n2)cc1)N1CCC(N2CCCC2)CC1
remaining binding (RPS6KA4 N-terminal kinase domain; binding; 1 µM): 100%

CSc1cccnc1N1CCN(Cc2nc3ccccc3[nH]2)CC1
remaining binding (RPS6KA4 N-terminal kinase domain; cell-free assay; 1 µM): 94%

O=C(NCCCN1CCOCC1)c1ccc(Nc2nccc(-c3cc4ccccc4s3)n2)cc1
remaining binding (RPS6KA4 C-terminal kinase domain; binding; 1 µM): 19%

CCN1CCN(Cc2ccc(C(=O)Nc3ccc(C)c(Oc4ccc5c(c4)CC(=O)N5)c3)cc2C(F)(F)F)CC1
remaining binding (RPS6KA4 C-terminal kinase domain; binding; 1 µM): 100%

F[C@@H]1CCN(c2nccc(-c3cnn4ncccc34)n2)C1
remaining binding (RPS6KA4 N-terminal kinase domain; binding; 1 µM): 90%

O=C(NCCCN1CCOCC1)c1ccc(Nc2ncc(Cl)c(-c3ccc(Cl)s3)n2)cc1
remaining binding (RPS6KA4 N-terminal kinase domain; binding; 1 µM): 100%

CN(CCCC(F)(F)F)c1nccc(-c2cnn3ncccc23)n1
remaining binding (RPS6KA4 C-terminal kinase domain; binding; 1 µM): 100%

O=C(NCC1CCOCC1)c1n[nH]cc1NC(=O)c1c(F)cccc1F
remaining binding (RPS6KA4 C-terminal kinase domain; binding; 1 µM): 29%

COc1ccnn2ncc(-c3ccnc(N(C)C)n3)c12
remaining binding (RPS6KA4 N-terminal kinase domain; binding; 1 µM): 97%

CO[C@@H](C)c1c(Nc2ccc([C@H](N(C)C(=O)C3CCS(=O)(=O)CC3)C(F)(F)F)cc2)cnc2cc(Cl)nn12
remaining binding (RPS6KA4 N-terminal kinase domain; cell-free assay; 1 µM): 86%

N[C@@H]1CCN(c2nccc(-c3cnn4ncccc34)n2)C1
remaining binding (RPS6KA4 C-terminal kinase domain; binding; 1 µM): 100%

Nc1ncc2c(n1)-c1c([nH]c3ccc(C#CC4CC4)cc13)CCCC2
remaining binding (RPS6KA4 C-terminal kinase domain; binding; 1 µM): 93%

O=C(c1ccc(Nc2ncc(Cl)c(-c3cc4ccccc4s3)n2)cc1)N1CCC(N2CCCC2)CC1
remaining binding (RPS6KA4 N-terminal kinase domain; binding; 1 µM): 100%

Cc1cnn2ncc(-c3ccnc(N(C)C)n3)c2c1
remaining binding (RPS6KA4 N-terminal kinase domain; binding; 1 µM): 97%
